Test results taken from PubChem BioAssay AID493249 (Broad Institute, 2011).
Several values for one entry are separate records, joined by “and”; a condition that tells them apart may be missing. Equal entries are not always repeated. Activity calls are given as the source filed them.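 How the source made its calls: active means compounds lowering cell viability with a fitted IC50 within ten times their top tested dose; inconclusive means flat viability loss of 30 to 70 percent, or poor fit; inactive means the rest.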

Key:
[1] = test system: U2OS HRE-luc cells, viability toxicity counter-screen, CellTiter-Glo; test: toxicity in U2OS HRE-luc reporter cells, dose response, cytotoxicity control for HIF pathway activator project, cell-based, dry powder, set 7 (AID 493249)
Outline: (§1)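 System – human osteosarcoma U2OS cells stably expressing 3×HRE-luciferase reporter · Quantity – 6,000 cells/well · Medium – phenol red-free DMEM, 10% FBS, no hygromycin · Compound – 8-point 3-fold dilution series, 7.5 mM top stock · Incubation – 24 h plating plus 24 h compound treatment · Measured by – CellTiter-Glo luminescence for cell viability · Measure – compound toxicity as loss of cell viability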

[2] = as above; conditions: U2OS HRE-luc cells, viability toxicity counter-screen, CellTiter-Glo; at 38 µM (top of the series)
Outline: as §1

Row | Compound | IC50 [1] | activity change, negative = toxicity [2]
1 | c1ccc(-c2nnc(-c3ccccn3)nc2NCc2ccccn2)cc1 | > 38 µM (inactive) | 
2 | Oc1ccc(CN2CCC(Cc3ccccc3)CC2)c2cccnc12 |  | -14.5% (inactive)
3 | Cc1ccc(CNC(=O)c2cc(-c3ccccc3)on2)cc1 |  | 1.57% (inactive)
4 | c1ccc(-c2nnc(-c3ccccn3)nc2N2CCC(C3CCCCC3)C2)cc1 (centres undefined) |  | 14.5% (inactive)
5 | O=C(NC1CCc2ccccc2C1)c1cc(-c2ccccc2)on1 (centres undefined) |  | -10.6% (inactive)
6 | Oc1ccc(CNC2CCc3ccccc32)c2cccnc12 (centres undefined) |  | -17.9% (inactive)
7 | O=C(Nc1ccc2ccccc2n1)c1cc(-c2ccccc2)on1 |  | 9.02% (inactive)
8 | CN(C)CCNC(=O)c1cc(-c2ccccc2)on1 |  | 14.4% (inactive)
9 | O=C(Nc1cn2ccccc2n1)c1cc(-c2ccccc2)on1 |  | -3.68% (inactive)
10 | O=C(NCCN1CCCCC1)c1cc(-c2ccccc2)on1 | > 38 µM (inactive) | 
11 | O=C(c1cc(-c2ccccc2)on1)N1CCC(N2CCCC2)CC1 |  | -8.3% (inactive)
12 | c1ccc(-c2nnc(-c3ccccn3)nc2N2CCC(c3ccccc3)C2)cc1 (centres undefined) |  | -24.1% (inactive)
13 | c1ccc(-c2nnc(-c3ccccn3)nc2NCc2cccnc2)cc1 |  | 40.2% (inactive)
14 | Cn1c(-c2ccccc2)cnc1Nc1nc(-c2ccccn2)nnc1-c1ccccc1 | 34.8 µM | 
15 | O=C(c1cc(-c2ccccc2)on1)N1CCC(N2CCOCC2)CC1 |  | -9.91% (inactive)
16 | Cn1c(-c2ccccc2)cnc1NC(=O)c1cc(-c2ccccc2)on1 |  | -8.92% (inactive)
17 | c1ccc(-c2nnc(-c3ccccn3)nc2N2CCN(c3ccncc3)CC2)cc1 | > 38 µM (inactive) | 
18 | O=C(NCCCn1ccnc1)c1cc(-c2ccccc2)on1 |  | -7.78% (inactive)
19 | N#CC1(c2ccccc2)CCN(Cc2ccc(O)c3ncccc23)CC1 |  | 7.2% (inactive)
20 | c1ccc(-c2nnc(-c3ccccn3)nc2Nc2nc3ccccc3s2)cc1 | > 38 µM (inactive) | 
21 | CC(C)(C)CCNC(=O)c1cc(-c2ccccc2)on1 |  | -7.02% (inactive)
22 | CCCCNC(=O)c1cc(-c2ccccc2)on1 |  | -11.5% (inactive)
23 | O=C(NCC1CCCCC1)c1cc(-c2ccccc2)on1 |  | 0.869% (inactive)
24 | OCC1CCN(c2nc(-c3ccccn3)nnc2-c2ccccc2)CC1 |  | -13.9% (inactive)
25 | COc1ccccc1N1CCN(Cc2ccc(O)c3ncccc23)CC1 |  | -18.6% (inactive)
26 | Cc1ccccc1CNc1nc(-c2ccccn2)nnc1-c1ccccc1 |  | -17.6% (inactive)
27 | OCC1CCN(Cc2ccc(O)c3ncccc23)CC1 |  | -25% (inactive)

Row | Compound | IC50 [1] | activity change, negative = toxicity [2]
28 | O=C(NCCCN1CCOCC1)c1cc(-c2ccccc2)on1 |  | 0.736% (inactive)
29 | c1ccc(-c2csc(Nc3nc(-c4ccccn4)nnc3-c3ccccc3)n2)cc1 | > 38 µM (inactive) | 
30 | c1ccc(-c2nnc(-c3ccccn3)nc2NCC2CCOCC2)cc1 |  | 20.8% (inactive)
31 | Cc1cccc(CNC(=O)c2cc(-c3ccccc3)on2)c1 |  | -1.11% (inactive)
32 | COc1cccc(CNc2nc(-c3ccccn3)nnc2-c2ccccc2)c1 |  | -14.9% (inactive)
33 | Cc1ccc(CNc2nc(-c3ccccn3)nnc2-c2ccccc2)cc1 |  | -15.4% (inactive)
34 | CC1CN(Cc2ccc(O)c3ncccc23)CC(C)O1 (centres undefined) | > 38 µM (inactive) | 
35 | O=C(Nc1nc(-c2ccccc2)cs1)c1cc(-c2ccccc2)on1 |  | 13.9% (inactive)
36 | O=C(NCCCCO)c1cc(-c2ccccc2)on1 |  | -16.3% (inactive)
37 | O=C(NCCN1CCOCC1)c1cc(-c2ccccc2)on1 |  | -16.1% (inactive)
38 | Cc1ccc(NC(=O)c2cc(-c3ccccc3)on2)cn1 |  | -11.1% (inactive)
39 | Cc1ccccc1CNC(=O)c1cc(-c2ccccc2)on1 |  | -4.19% (inactive)
40 | O=C(c1cc(-c2ccccc2)on1)N1CCN(c2ccncc2)CC1 | > 38 µM (inactive) | 
41 | Oc1ccc(CN2CCc3ccccc3C2)c2cccnc12 |  | -16.2% (inactive)
42 | Cc1cccc(CNc2nc(-c3ccccn3)nnc2-c2ccccc2)c1 |  | -16.7% (inactive)
43 | Cc1cccc(NC(=O)c2cc(-c3ccccc3)on2)n1 |  | -0.352% (inactive)
44 | c1ccc(-c2nnc(-c3ccccn3)nc2NCCCN2CCOCC2)cc1 |  | 11% (inactive)
45 | CC(C)(C)OC(=O)N1CCN(Cc2ccc(O)c3ncccc23)CC1 |  | 6.17% (inactive)
46 | O=C(Nc1ncc2ccccc2n1)c1cc(-c2ccccc2)on1 |  | -4.1% (inactive)
47 | Clc1cccc(CNc2nc(-c3ccccn3)nnc2-c2ccccc2)c1 |  | 2.17% (inactive)
48 | c1ccc(-c2nnc(-c3ccccn3)nc2NCC2CC2)cc1 |  | 8.28% (inactive)
49 | O=C(NCCCO)c1cc(-c2ccccc2)on1 |  | -3.27% (inactive)
50 | c1ccc(-c2nnc(-c3ccccn3)nc2NCCc2ccccn2)cc1 |  | 4.22% (inactive)
51 | Oc1ccc(CNC2Cc3ccccc3C2)c2cccnc12 |  | 0.726% (inactive)
52 | CC(C)(C)CCNc1nc(-c2ccccn2)nnc1-c1ccccc1 |  | -13% (inactive) and -32.8% (inactive)
53 | O=C(Nc1nc2ccccc2s1)c1cc(-c2ccccc2)on1 |  | -1.46% (inactive)
54 | O=C(Nc1cnc2ccccc2c1)c1cc(-c2ccccc2)on1 |  | 0.164% (inactive)

Row | Compound | IC50 [1] | activity change, negative = toxicity [2]
55 | CC(Nc1nc(-c2ccccn2)nnc1-c1ccccc1)c1ccccc1 (centres undefined) |  | 0.427% (inactive)
56 | c1ccc(-c2nnc(-c3ccccn3)nc2NCCN2CCOCC2)cc1 |  | -9.28% (inactive)
57 | C=CCNc1nc(-c2ccccn2)nnc1-c1ccccc1 |  | 3.09% (inactive)
58 | C[C@@H](Nc1nc(-c2ccccn2)nnc1-c1ccccc1)c1ccccc1 |  | -13.6% (inactive)
59 | O=C(Nc1nnc(-c2ccccc2)s1)c1cc(-c2ccccc2)on1 |  | -7.07% (inactive)
60 | O=C(NCC1CC1)c1cc(-c2ccccc2)on1 |  | -6.03% (inactive)
61 | CN1CCN(c2nc(-c3ccccn3)nnc2-c2ccccc2)CC1 |  | -13.4% (inactive)
62 | c1ccc(-c2nnc(Nc3nc(-c4ccccn4)nnc3-c3ccccc3)s2)cc1 | > 38 µM (inactive) | 
63 | O=C(Nc1ncc(-c2ccccc2)o1)c1cc(-c2ccccc2)on1 |  | 1.41% (inactive)
64 | Cn1c(NC(=O)c2cc(-c3ccccc3)on2)nc2ccccc21 |  | -0.865% (inactive)
65 | c1ccc(-c2cccc(CNc3nc(-c4ccccn4)nnc3-c3ccccc3)c2)cc1 |  | -2.36% (inactive)
66 | OCCCNc1nc(-c2ccccn2)nnc1-c1ccccc1 |  | 4.98% (inactive)
67 | CN1CCN(C(=O)c2cc(-c3ccccc3)on2)CC1 |  | 3.42% (inactive)
68 | c1ccc(-c2cnc(Nc3nc(-c4ccccn4)nnc3-c3ccccc3)s2)cc1 |  | 1.53% (inactive)
69 | Cc1cccc(Nc2nc(-c3ccccn3)nnc2-c2ccccc2)n1 |  | -12.6% (inactive)
70 | Oc1ccc(CN2CCC3CCCCC3C2)c2cccnc12 (centres undefined) | > 38 µM (inactive) | 
71 | O=C(c1cc(-c2ccccc2)on1)N1CCc2cccnc21 |  | -7.75% (inactive)
72 | COc1ccc(CNc2nc(-c3ccccn3)nnc2-c2ccccc2)cc1 |  | -2.05% (inactive)
73 | c1ccc(CCNc2nc(-c3ccccn3)nnc2-c2ccccc2)cc1 |  | -5.99% (inactive)
74 | c1ccc(-c2nnc(-c3ccccn3)nc2NCC2CCCCC2)cc1 |  | -26% (inactive)
75 | O=C(NC1Cc2ccccc2C1)c1cc(-c2ccccc2)on1 |  | -13.3% (inactive)
76 | O=C(NCc1ccccc1)c1cc(-c2ccccc2)on1 |  | -7.7% (inactive)
77 | CN(C)c1nc(-c2ccccn2)nnc1-c1ccccc1 |  | 2.11% (inactive)
78 | O=C(c1cc(-c2ccccc2)on1)N1CCC(CO)CC1 |  | 1.17% (inactive)
79 | c1ccc(-c2nnc(-c3ccccn3)nc2N2CCC(N3CCOCC3)CC2)cc1 | > 38 µM (inactive) | 
